Assay results: paper PMC5743405 (International Journal of Oncology, 2017)
“Also recorded” adds a separate entry of the source.

How the values were obtained:
[1] = test system: ADRB1; experiment: PathHunter β-arrestin; type: cell-based; conditions: 6 μM
Procedure, shortened: (§1)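 β-Arrestin recruitment assay: the enzyme acceptor is fused to β-arrestin and the ED fragment to the GPCR. Recruitment restores β-galactosidase, read by chemiluminescence. % activity = 100% × (test − vehicle)/(max control ligand − vehicle). % inhibition = 100% × (1 − (test − vehicle)/(EC80 control − vehicle)). An agonist hit needs >30% activity and RLU > baseline + 3×SD. An antagonist hit needs >35% inhibition and RLU < EC80 RLU − 3×SD.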

[2] = test system: NTSR1; experiment: PathHunter β-arrestin; type: cell-based; conditions: antagonist mode, 6 μM
Procedure, shortened: (§2)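 GPCR-ED fusion and β-arrestin-EA fusion; arrestin recruitment restores β-galactosidase, read by chemiluminescence. Antagonist mode uses EC80 agonist challenge. % inhibition = 100 × (1 − (test − vehicle RLU)/(EC80 control − vehicle RLU)). Hit requires >35% inhibition and mean RLU below EC80 RLU − 3 × EC80 SD.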

[3] = test system: LTB4R; experiment: PathHunter β-arrestin; type: cell-based; conditions: agonist mode, 6 μM
Procedure, shortened: (§3)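 Vendor-run (DiscoveRx) PathHunter enzyme fragment complementation. β-Arrestin carries the EA fragment and the receptor carries ED; recruitment restores β-gal activity, read by chemiluminescence (RLU). Agonist % activity = vehicle-subtracted RLU relative to max control ligand (gpcrMAX) or to vehicle (orphanMAX). Antagonist % inhibition = 100% × (1 − vehicle-subtracted sample RLU / vehicle-subtracted EC80 agonist control RLU).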

[4] = test system: P2RY6; experiment: PathHunter β-arrestin; type: cell-based; conditions: antagonist mode, 6 μM
Procedure, shortened: as §2

[5] = test system: CXCR6; experiment: PathHunter β-arrestin; type: cell-based; conditions: 6 μM
Procedure, shortened: (§4)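 Engineered cells express the receptor fused to one β-galactosidase fragment (ED) and β-arrestin fused to the complementing fragment (EA). Receptor activation recruits β-arrestin, which restores enzyme activity, and this is read by chemiluminescence (RLU). Agonist % activity is 100% × (test − vehicle)/(maximal control ligand − vehicle). Antagonist mode is challenged with an EC80 control agonist, and % inhibition is 100% × (1 − (test − vehicle)/(EC80 − vehicle)). Hits require >30% activity or >35% inhibition, plus a 3×SD RLU margin.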

[6] = test system: DRD2L; experiment: PathHunter β-arrestin; type: cell-based; conditions: antagonist mode, 6 μM
Procedure, shortened: as §4

[7] = test system: miR-302C; conditions: human chondrosarcoma; targets Nanog, c-Myc and Bmi1 also; ref [10]; cited from earlier work
[8] = test system: CALCR-RAMP3; experiment: PathHunter β-arrestin; type: cell-based; conditions: antagonist mode, 6 μM
Procedure, shortened: as §1

[9] = test system: GPR109A; experiment: PathHunter β-arrestin; type: cell-based; conditions: antagonist mode, 6 μM
Procedure, shortened: as §3

[10] = test system: FPR1; experiment: PathHunter β-arrestin; type: cell-based; conditions: antagonist mode, 6 μM
Procedure, shortened: as §4

[11] = test system: PTGER4; experiment: PathHunter β-arrestin; type: cell-based; conditions: 6 μM
Procedure, shortened: (§5)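 β-Arrestin recruitment to GPCR read by β-galactosidase fragment complementation and chemiluminescence. Agonist: % = 100 × (test − vehicle)/(max control ligand − vehicle), hit at >30% and RLU > baseline + 3 SD. Antagonist, against EC80 agonist: % inhibition = 100 × (1 − (test − vehicle)/(EC80 − vehicle)), hit at >35% and RLU < EC80 − 3 SD.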

[12] = test system: HTR1F; experiment: PathHunter β-arrestin; type: cell-based; conditions: 6 μM
Procedure, shortened: as §3

[13] = test system: F2RL3; experiment: PathHunter β-arrestin; type: cell-based; conditions: 6 μM
Procedure, shortened: as §4

[14] = test system: GPR35; experiment: PathHunter β-arrestin; type: cell-based; conditions: 6 μM
Procedure, shortened: as §3

[15] = test system: CXCR2; experiment: PathHunter β-arrestin; type: cell-based; conditions: 6 μM
Procedure, shortened: as §4

[16] = test system: TACR2; experiment: PathHunter β-arrestin; type: cell-based; conditions: agonist mode, 6 μM
[17] = test system: OXER1; experiment: PathHunter β-arrestin; type: cell-based; conditions: agonist mode, 6 μM
[18] = test system: P2RY12; experiment: PathHunter β-arrestin; type: cell-based; conditions: 6 μM
Procedure, shortened: as §5

[19] = test system: TICAM2 (TRAM); experiment: western blot, JJ012 cells; type: cell-based, human; conditions: vs untreated control, overnight incubation
[20] = test system: VIPR2; experiment: PathHunter β-arrestin; type: cell-based; conditions: 6 μM
Procedure, shortened: as §5

[21] = test system: nuclear receptor; experiment: PathHunter NHR assays, nhrMAX panel, antagonist mode; type: cell-based; conditions: summary of Table IV
Procedure, shortened: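 Enzyme fragment complementation: NHR nuclear recruitment of a co-activator peptide fusion restores β-galactosidase, read by chemiluminescence. Test compound preincubated 1 h before agonist challenge. % inhibition = 100 × (1 − (test − vehicle RLU)/(EC80 control − vehicle RLU)). Hit requires >35% inhibition and mean RLU below EC80 RLU − 3 × EC80 SD.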

[22] = test system: HTR2A; experiment: PathHunter β-arrestin; type: cell-based; conditions: 6 μM
Procedure, shortened: as §3

[23] = test system: TLR2; experiment: western blot, JJ012 cells; type: cell-based, human; conditions: vs untreated control, overnight incubation
Procedure, shortened: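 JJ012 cells seeded at 1×10^6 cells/ml in 6-well clusters and incubated overnight at 37°C, 5% CO2 with or without test compound. Lysed with protease inhibitor (1:100) and centrifuged at 15,000 × g, 4°C. Protein loaded at 20 μg/lane with reducing agent, run on polyacrylamide gel, transferred to PVDF, probed with rabbit anti-TLR primaries and HRP-linked secondaries.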

[24] = test system: CCR1; experiment: PathHunter β-arrestin; type: cell-based; conditions: antagonist mode, 6 μM
Procedure, shortened: as §1

[25] = test system: CCKAR; experiment: PathHunter β-arrestin; type: cell-based; conditions: antagonist mode, 6 μM
Procedure, shortened: as §1

[26] = test system: CRHR1; experiment: PathHunter β-arrestin; type: cell-based; conditions: 6 μM
Procedure, shortened: as §4

[27] = test system: orphan receptors; experiment: orphanMAX β-arrestin panel, agonist mode; type: cell-based; conditions: summary of Table III
[28] = test system: C5AR1; experiment: PathHunter β-arrestin; type: cell-based; conditions: antagonist mode, 6 μM
Procedure, shortened: as §1

[29] = test system: CHRM1; experiment: PathHunter β-arrestin; type: cell-based; conditions: 6 μM
Procedure, shortened: as §4

[30] = ref [61]; cited from earlier work

## Proline rich polypeptide 1 [PRP-1]
[1]; agonist mode
  % Activity: 1%
[1]; antagonist mode
  % Inhibition: −5%
[2]
  % Inhibition: −1%
[3]
  % Activity: 1%
[4]
  % Inhibition: 3%
[5]; agonist mode
  % Activity: 2%
[5]; antagonist mode
  % Inhibition: −6%
[6]
  % Inhibition: 2%
[7]
  miR-302c expression: epigenetically downregulates
[8]
  % Inhibition: −8%
[9]
  % Inhibition: −4%
[10]
  % Inhibition: −4%
[11]; agonist mode
  % Activity: 1%
[11]; antagonist mode
  % Inhibition: 4%
[12]; agonist mode
  % Activity: 2%
[12]; antagonist mode
  % Inhibition: 2%
[13]; agonist mode
  % Activity: −1%
[13]; antagonist mode
  % Inhibition: −1%
[14]; agonist mode
  % Activity: 1%
[14]; antagonist mode
  % Inhibition: −6%
[15]; agonist mode
  % Activity: 1%
[15]; antagonist mode
  % Inhibition: −3%
[16]
  % Activity: 1%
[17]
  % Activity: −2%
[18]; agonist mode
  % Activity: 1%
[18]; antagonist mode
  % Inhibition: 8%
[19]
  protein expression: upregulated in dose-dependent manner
[20]; agonist mode
  % Activity: 1%
[20]; antagonist mode
  % Inhibition: −3%
[21]
  nuclear receptor antagonism: neither that this peptide was agonist for orphan receptors (Table III) or agonist/antagonist for nuclear receptor
[22]; agonist mode
  % Activity: 1%
[22]; antagonist mode
  % Inhibition: −5%
[23]
  protein expression: strong upregulation; also recorded: upregulated protein expression of TLR1 and TLR2 in dose-dependent manner
[24]
  % Inhibition: −3%
[25]
  % Inhibition: −3%
[26]; agonist mode
  % Activity: 1%
[26]; antagonist mode
  % Inhibition: 1%
[27]
  orphan receptor agonism: neither that this peptide was agonist for orphan receptors
[28]
  % Inhibition: 3%
[29]; agonist mode
  % Activity: 1%
[29]; antagonist mode
  % Inhibition: −12%
[30]
  antibacterial properties: antibacterial properties
